Experimental data published in ChEMBL document CHEMBL1141568, “Malaria-infected mice are cured by oral administration of new artemisinin derivatives” (2008).

What was measured:
Assay type in all cases: functional
Plasmodium berghei [1] = assay: Antimalarial survival activity in Plasmodium berghei infected NMRI mice (Mus musculus) at 30 mg/kg peroral dose (3x daily); settings: route oral
Method in brief: (§1)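 P. berghei GFP ANKA, 2 × 10⁷ parasitized erythrocytes given intravenously to NMRI mice on day 0. Compound in 70/30 Tween 80/ethanol, diluted 10× with water, given orally at 10 mL/kg at 24, 48 and 72 h postinfection; n = 3 per group. Read-out is average survival in days after infection, with individual survival also given. Cure means no blood parasites by flow cytometry on day 30.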

Plasmodium berghei [2] = assay: Antimalarial activity as survival time in Plasmodium berghei-infected NMRI mice (Mus musculus) at 10 mg/kg peroral dose three times daily; settings: route oral; method in brief: as §1
Plasmodium berghei [3] = assay: Antimalarial survival activity in Plasmodium berghei infected NMRI mice (Mus musculus) at 30 mg/kg peroral dose; settings: route oral
Method in brief: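 NMRI mice were infected intravenously on day 0 with 2 × 10⁷ P. berghei GFP ANKA parasitized erythrocytes. One oral dose of 30 mg/kg was given 24 h postinfection in 70/30 Tween 80/ethanol diluted 10× with water, at 10 mL/kg; n = 3 per group. Read-out is average survival in days after infection.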

Plasmodium berghei [4] = assay: Reduced parasitemia in Plasmodium berghei infected NMRI mice (Mus musculus); set-up: concentration or dose not given beside the values
Method in brief: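 P. berghei GFP ANKA infection (2 × 10⁷ parasitized erythrocytes i.v., day 0) in NMRI mice, n = 3 per group. One oral dose of 1 × 30 mg/kg at 24 h postinfection, in Tween 80/ethanol 70/30 diluted 10× with water. Blood parasitemia on day 3 postinfection by flow cytometry, given as % suppression against untreated infected mice.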

CNC(=O)N1CCC2(CC1)OCC(C[C@H]1O[C@@H]3O[C@]4(C)CC[C@H]5[C@H](C)CC[C@@H]([C@H]1C)[C@@]35OO4)(C[C@H]1O[C@@H]3O[C@]4(C)CC[C@H]5[C@H](C)CC[C@@H]([C@H]1C)[C@@]35OO4)O2 (stereo partly specified)
Survival (Plasmodium berghei [1]): >=30 day
Survival (Plasmodium berghei [2]): 13.3 days

C[C@H]1[C@@H](CC2(C[C@H]3O[C@@H]4O[C@]5(C)CC[C@H]6[C@H](C)CC[C@@H]([C@H]3C)[C@@]46OO5)COCO2)O[C@@H]2O[C@]3(C)CC[C@H]4[C@H](C)CC[C@@H]1[C@@]24OO3 (stereo partly specified)
Survival (Plasmodium berghei [1]): >=30 day
Survival (Plasmodium berghei [2]): 11 days

Cc1ccc(COCC(C[C@H]2O[C@@H]3O[C@]4(C)CC[C@H]5[C@H](C)CC[C@@H]([C@H]2C)[C@@]35OO4)C[C@H]2O[C@@H]3O[C@]4(C)CC[C@H]5[C@H](C)CC[C@@H]([C@H]2C)[C@@]35OO4)cc1 (stereo partly specified)
Survival (Plasmodium berghei [1]): >=30 day
Survival (Plasmodium berghei [2]): 8 days

C[C@H]1[C@@H](CC2(C[C@H]3O[C@@H]4O[C@]5(C)CC[C@H]6[C@H](C)CC[C@@H]([C@H]3C)[C@@]46OO5)COC3(CCC(=O)CC3)O2)O[C@@H]2O[C@]3(C)CC[C@H]4[C@H](C)CC[C@@H]1[C@@]24OO3 (stereo partly specified)
Survival (Plasmodium berghei [1]): >=30 day
Survival (Plasmodium berghei [2]): 16.3 days
Survival (Plasmodium berghei [3]): 8.3 days
Activity (Plasmodium berghei [4]): 99.6%

C[C@H]1[C@@H](CC2(C[C@H]3O[C@@H]4O[C@]5(C)CC[C@H]6[C@H](C)CC[C@@H]([C@H]3C)[C@@]46OO5)COC3(CCC3)O2)O[C@@H]2O[C@]3(C)CC[C@H]4[C@H](C)CC[C@@H]1[C@@]24OO3 (stereo partly specified)
Survival (Plasmodium berghei [1]): >=30 day
Survival (Plasmodium berghei [2]): 7 days

CCOP(=S)(OCC)OCC(C[C@H]1O[C@@H]2O[C@]3(C)CC[C@H]4[C@H](C)CC[C@@H]([C@H]1C)[C@@]24OO3)C[C@H]1O[C@@H]2O[C@]3(C)CC[C@H]4[C@H](C)CC[C@@H]([C@H]1C)[C@@]24OO3 (stereo partly specified)
Survival (Plasmodium berghei [1]): 24.7 days
Survival (Plasmodium berghei [2]): 7.7 days

CCN(CC)C(=O)OCC(C[C@H]1O[C@@H]2O[C@]3(C)CC[C@H]4[C@H](C)CC[C@@H]([C@H]1C)[C@@]24OO3)C[C@H]1O[C@@H]2O[C@]3(C)CC[C@H]4[C@H](C)CC[C@@H]([C@H]1C)[C@@]24OO3 (stereo partly specified)
Survival (Plasmodium berghei [1]): >=30 day
Survival (Plasmodium berghei [2]): 14 days
Survival (Plasmodium berghei [3]): 11.7 days
Activity (Plasmodium berghei [4]): 99.3%

C[C@H]1[C@@H](CC2(C[C@H]3O[C@@H]4O[C@]5(C)CC[C@H]6[C@H](C)CC[C@@H]([C@H]3C)[C@@]46OO5)COC3(CCOCC3)O2)O[C@@H]2O[C@]3(C)CC[C@H]4[C@H](C)CC[C@@H]1[C@@]24OO3 (stereo partly specified)
Survival (Plasmodium berghei [1]): >=30 day
Survival (Plasmodium berghei [2]): 15.7 days
Survival (Plasmodium berghei [3]): 9 days
Activity (Plasmodium berghei [4]): 99.5%

C[C@H]1[C@@H](CC(C[C@H]2O[C@@H]3O[C@]4(C)CC[C@H]5[C@H](C)CC[C@@H]([C@H]2C)[C@@]35OO4)=NNC(=O)c2ccncc2)O[C@@H]2O[C@]3(C)CC[C@H]4[C@H](C)CC[C@@H]1[C@@]24OO3
Survival (Plasmodium berghei [1]): >=30 day
Survival (Plasmodium berghei [2]): 17.7 days
Survival (Plasmodium berghei [3]): 10 days
Activity (Plasmodium berghei [4]): 99.4%

C[C@H]1[C@@H](CC2(C[C@H]3O[C@@H]4O[C@]5(C)CC[C@H]6[C@H](C)CC[C@@H]([C@H]3C)[C@@]46OO5)COC3(CCN(C(=O)c4ccccc4)CC3)O2)O[C@@H]2O[C@]3(C)CC[C@H]4[C@H](C)CC[C@@H]1[C@@]24OO3 (stereo partly specified)
Survival (Plasmodium berghei [2]): 15.7 days
Survival (Plasmodium berghei [3]): 10 days
Activity (Plasmodium berghei [4]): 99%

C[C@H]1[C@@H](CC(C[C@H]2O[C@@H]3O[C@]4(C)CC[C@H]5[C@H](C)CC[C@@H]([C@H]2C)[C@@]35OO4)C(=O)NCC2CCCCC2)O[C@@H]2O[C@]3(C)CC[C@H]4[C@H](C)CC[C@@H]1[C@@]24OO3 (stereo partly specified)
Survival (Plasmodium berghei [1]): >=30 day
Survival (Plasmodium berghei [2]): 7 days

C[C@H]1[C@@H](CC(C[C@H]2O[C@@H]3O[C@]4(C)CC[C@H]5[C@H](C)CC[C@@H]([C@H]2C)[C@@]35OO4)c2nnc(-c3ccc(F)cc3)o2)O[C@@H]2O[C@]3(C)CC[C@H]4[C@H](C)CC[C@@H]1[C@@]24OO3 (stereo partly specified)
Survival (Plasmodium berghei [3]): 10 days
Activity (Plasmodium berghei [4]): 98.8%

Cc1noc(C(C[C@H]2O[C@@H]3O[C@]4(C)CC[C@H]5[C@H](C)CC[C@@H]([C@H]2C)[C@@]35OO4)C[C@H]2O[C@@H]3O[C@]4(C)CC[C@H]5[C@H](C)CC[C@@H]([C@H]2C)[C@@]35OO4)n1 (stereo partly specified)
Survival (Plasmodium berghei [3]): 13.7 days
Activity (Plasmodium berghei [4]): 98.9%

C[C@H]1[C@@H](CC(C[C@H]2O[C@@H]3O[C@]4(C)CC[C@H]5[C@H](C)CC[C@@H]([C@H]2C)[C@@]35OO4)C(=O)NCC(C)(C)C)O[C@@H]2O[C@]3(C)CC[C@H]4[C@H](C)CC[C@@H]1[C@@]24OO3 (stereo partly specified)
Survival (Plasmodium berghei [1]): 27.7 days
Survival (Plasmodium berghei [2]): 6 days

C[C@H]1[C@@H](CC(C[C@H]2O[C@@H]3O[C@]4(C)CC[C@H]5[C@H](C)CC[C@@H]([C@H]2C)[C@@]35OO4)C(=O)NCc2ccncc2)O[C@@H]2O[C@]3(C)CC[C@H]4[C@H](C)CC[C@@H]1[C@@]24OO3 (stereo partly specified)
Survival (Plasmodium berghei [1]): 11.3 days
Survival (Plasmodium berghei [2]): 7 days

C[C@H]1[C@@H](CC(O)(COC(=O)c2ccccc2)C[C@H]2O[C@@H]3O[C@]4(C)CC[C@H]5[C@H](C)CC[C@@H]([C@H]2C)[C@@]35OO4)O[C@@H]2O[C@]3(C)CC[C@H]4[C@H](C)CC[C@@H]1[C@@]24OO3 (stereo partly specified)
Survival (Plasmodium berghei [1]): 20.7 days
Survival (Plasmodium berghei [2]): 6 days

C[C@H]1[C@@H](CC(C[C@H]2O[C@@H]3O[C@]4(C)CC[C@H]5[C@H](C)CC[C@@H]([C@H]2C)[C@@]35OO4)C(=O)N[C@@H](C)c2ccc(F)cc2)O[C@@H]2O[C@]3(C)CC[C@H]4[C@H](C)CC[C@@H]1[C@@]24OO3 (stereo partly specified)
Survival (Plasmodium berghei [3]): 12.7 days
Activity (Plasmodium berghei [4]): 98.9%

C[C@@H]1CC[C@H]2[C@@H](C)C(OC(=O)CCC(=O)[O-])O[C@@H]3O[C@]4(C)CC[C@@H]1[C@]32OO4.[Na+] (stereo partly specified)
Survival (Plasmodium berghei [1]): 7.2 days
Survival (Plasmodium berghei [3]): 7.6 days
Activity (Plasmodium berghei [4]): 92%

COC(=O)c1ccc(CNC(=O)C(C[C@H]2O[C@@H]3O[C@]4(C)CC[C@H]5[C@H](C)CC[C@@H]([C@H]2C)[C@@]35OO4)C[C@H]2O[C@@H]3O[C@]4(C)CC[C@H]5[C@H](C)CC[C@@H]([C@H]2C)[C@@]35OO4)cc1 (stereo partly specified)
Survival (Plasmodium berghei [2]): 10 days

Cc1ccc(CNC(=O)C(C[C@H]2O[C@@H]3O[C@]4(C)CC[C@H]5[C@H](C)CC[C@@H]([C@H]2C)[C@@]35OO4)C[C@H]2O[C@@H]3O[C@]4(C)CC[C@H]5[C@H](C)CC[C@@H]([C@H]2C)[C@@]35OO4)cc1 (stereo partly specified)
Survival (Plasmodium berghei [3]): 10.3 days
Activity (Plasmodium berghei [4]): 99%

CCOC(=O)N1CCC2(CC1)OCC(C[C@H]1O[C@@H]3O[C@]4(C)CC[C@H]5[C@H](C)CC[C@@H]([C@H]1C)[C@@]35OO4)(C[C@H]1O[C@@H]3O[C@]4(C)CC[C@H]5[C@H](C)CC[C@@H]([C@H]1C)[C@@]35OO4)O2 (stereo partly specified)
Survival (Plasmodium berghei [1]): >=30 day
Survival (Plasmodium berghei [2]): 14 days
Survival (Plasmodium berghei [3]): 8.7 days
Activity (Plasmodium berghei [4]): 99.6%

C[C@H]1[C@@H](CC2(C[C@H]3O[C@@H]4O[C@]5(C)CC[C@H]6[C@H](C)CC[C@@H]([C@H]3C)[C@@]46OO5)COC3(CCS(=O)(=O)CC3)O2)O[C@@H]2O[C@]3(C)CC[C@H]4[C@H](C)CC[C@@H]1[C@@]24OO3
Survival (Plasmodium berghei [1]): >=30 day
Survival (Plasmodium berghei [2]): 8.3 days

C[C@H]1[C@@H](CC(O)(COCC#CCOCc2ccc(F)cc2)C[C@H]2O[C@@H]3O[C@]4(C)CC[C@H]5[C@H](C)CC[C@@H]([C@H]2C)[C@@]35OO4)O[C@@H]2O[C@]3(C)CC[C@H]4[C@H](C)CC[C@@H]1[C@@]24OO3 (stereo partly specified)
Survival (Plasmodium berghei [3]): 6.3 days
Activity (Plasmodium berghei [4]): 88%

C[C@H]1[C@@H](CC(O)(COCc2ccncc2)C[C@H]2O[C@@H]3O[C@]4(C)CC[C@H]5[C@H](C)CC[C@@H]([C@H]2C)[C@@]35OO4)O[C@@H]2O[C@]3(C)CC[C@H]4[C@H](C)CC[C@@H]1[C@@]24OO3 (stereo partly specified)
Survival (Plasmodium berghei [1]): >=30 day
Survival (Plasmodium berghei [2]): 14.7 days
Survival (Plasmodium berghei [3]): 10 days
Activity (Plasmodium berghei [4]): 99.2%
